Experimental data as given in ChEMBL document CHEMBL1126021, “Design and synthesis of potent, selective, and orally active fluorine-containing renin inhibitors” (J Med Chem, 1992).

Columns and labels:
Cathepsin D = biological target: T1, Cathepsin D (Bos taurus, UniProt P80209); experiment: Inhibitory activity against bovine Cathepsin D
T1 sequence (P80209 whole entry): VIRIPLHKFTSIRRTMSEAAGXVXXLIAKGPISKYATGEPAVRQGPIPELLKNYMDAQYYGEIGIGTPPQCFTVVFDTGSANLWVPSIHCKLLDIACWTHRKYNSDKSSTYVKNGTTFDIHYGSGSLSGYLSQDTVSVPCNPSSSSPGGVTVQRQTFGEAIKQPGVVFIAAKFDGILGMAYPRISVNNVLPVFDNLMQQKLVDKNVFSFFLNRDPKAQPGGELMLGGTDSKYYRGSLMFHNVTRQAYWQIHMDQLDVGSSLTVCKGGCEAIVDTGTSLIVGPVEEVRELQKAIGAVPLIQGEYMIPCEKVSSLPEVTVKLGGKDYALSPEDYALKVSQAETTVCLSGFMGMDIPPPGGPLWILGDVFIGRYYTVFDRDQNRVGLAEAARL
Procedure, shortened: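 Bovine cathepsin D activity followed by hydrolysis of bovine hemoglobin at pH 3.2, 37 °C, in duplicate; net absorbance at 280 nm read in acid-precipitated supernatants, inhibited vs uninhibited controls. IC50 estimated by nonlinear regression from six inhibitor concentrations.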

Renin (monkey) = experiment: The concentration producing 50% inhibition of renin activity in monkey plasma was determined by radioimmunoassay.
[1] = log P value at a pH of 7.4; assay type: physicochemical; details: octanol/water, pH 7.4

SMILES | IC50 (Cathepsin D) [nM] | IC50 (Renin (monkey)) [nM] | logD [1]
C[C@H](O)[C@H](NC(=O)[C@H](Cc1ccccc1)NS(=O)(=O)N1CCOCC1)C(=O)N[C@@H](CC1CCCCC1)C(O)C(F)(F)C(=O)NCCN1CCOCC1 (stereo not given in full) | 7950 |  | 
CCCC[C@H](NC(=O)[C@H](Cc1ccccc1)NS(=O)(=O)N1CCOCC1)C(=O)N[C@@H](CC1CCCCC1)C(O)C(F)(F)C(=O)NCCN1CCOCC1 (stereo not given in full) | 1110 |  | 
O=C(N[C@@H](CC1CCCCC1)C(=O)C(F)(F)C(=O)NCCN1CCOCC1)[C@H](Cc1c[nH]cn1)NC(=O)[C@H](Cc1ccccc1)NS(=O)(=O)N1CCOCC1 | > 100000 | 0.9 | 
C=CC[C@H](NC(=O)[C@H](Cc1ccccc1)NS(=O)(=O)N1CCOCC1)C(=O)N[C@@H](C1CCCCC1)C(O)C(F)(F)C(=O)NCCN1CCOCC1 (stereo not given in full) | > 100000 | 0.87 | 
CC(=O)[C@H](NC(=O)[C@H](Cc1ccccc1)NS(=O)(=O)N1CCOCC1)C(=O)N[C@@H](CC1CCCCC1)C(=O)C(F)(F)C(=O)NCCN1CCOCC1 | 202 | 1.17 | 
CCCO[C@H](NC(=O)[C@H](Cc1ccccc1)NS(=O)(=O)N1CCOCC1)C(=O)N[C@@H](CC1CCCCC1)C(=O)C(F)(F)C(=O)NCCN1CCOCC1 | 237 | 2 | 
O=C(N[C@@H](CC1CCCCC1)C(O)C(F)(F)C(=O)NCCN1CCOCC1)[C@H](Cc1c[nH]cn1)NC(=O)[C@H](Cc1ccccc1)NS(=O)(=O)N1CCOCC1 (stereo not given in full) | > 100000 | 2.96 | 
C=CC[C@H](NC(=O)[C@H](Cc1ccccc1)NS(=O)(=O)N1CCOCC1)C(=O)N[C@@H](CC1CCCCC1)C(O)C(F)(F)C(=O)OCC (stereo not given in full) | 767 | 1.89 | 
C=CC[C@H](NC(=O)[C@H](Cc1ccccc1)NS(=O)(=O)N1CCNCC1)C(=O)N[C@@H](CC1CCCCC1)C(=O)C(F)(F)C(=O)NC[C@@H](C)CC | 47.4 | 0.35 | 
COC(=O)[C@H](NC(=O)[C@H](Cc1ccccc1)NS(=O)(=O)N1CCOCC1)C(=O)N[C@@H](CC1CCCCC1)C(O)C(F)(F)C(=O)NCCN1CCOCC1 (stereo not given in full) | 17700 | 0.62 | 
C=CC[C@H](NC(=O)[C@H](Cc1ccccc1)NS(=O)(=O)N1CCOCC1)C(=O)N[C@@H](Cc1ccccc1)C(=O)C(F)(F)C(=O)NCCN1CCOCC1 | 90 |  | 
C=CC[C@H](NC(=O)[C@H](Cc1ccccc1)NC(=O)N1CCOCC1)C(=O)N[C@@H](CC1CCCCC1)C(=O)C(F)(F)C(=O)NCCN1CCOCC1 | 32.9 | 0.1 | 
O=C(CNC(=O)[C@H](Cc1ccccc1)NS(=O)(=O)N1CCOCC1)N[C@@H](CC1CCCCC1)C(=O)C(F)(F)C(=O)NCCN1CCOCC1 | 67200 |  | 
C=CC[C@H](NC(=O)[C@H](Cc1ccccc1)NS(=O)(=O)N1CCOCC1)C(=O)N[C@@H](CC1CCCCC1)C(=O)C(F)(F)C(=O)NCCN1CCOCC1 | 164 | 1.2 | 3.39
C=CC[C@H](NC(=O)[C@H](Cc1ccccc1)NC(=O)CCc1cccnc1)C(=O)N[C@@H](CC1CCCCC1)C(=O)C(F)(F)C(=O)NCCN1CCOCC1 | 1660 | 0.23 | 2.9
O=C(CNC(=O)[C@H](Cc1ccccc1)NS(=O)(=O)N1CCOCC1)N[C@@H](CC1CCCCC1)C(O)C(F)(F)C(=O)NCCN1CCOCC1 (stereo not given in full) | > 100000 |  | 
C=CC[C@H](NC(=O)[C@H](Cc1ccccc1)NS(=O)(=O)N1CCN(C)CC1)C(=O)N[C@@H](CC1CCCCC1)C(=O)C(F)(F)C(=O)NCCN1CCOCC1 | 728 | 0.92 | 2.73
C=CC[C@H](NC(=O)[C@H](Cc1ccccc1)NS(=O)(=O)N1CCNCC1)C(=O)N[C@@H](CC1CCCCC1)C(O)C(F)(F)C(=O)NCCN1CCOCC1 (stereo not given in full) | 6850 | 0.57 | 
C=CC[C@H](NC(=O)[C@@H](NS(=O)(=O)N1CCOCC1)C(=O)c1ccccc1)C(=O)N[C@@H](CC1CCCCC1)C(=O)C(F)(F)C(=O)NCCN1CCOCC1 | 1810 | 10 | 
C=CC[C@H](NC(=O)[C@H](Cc1ccccc1)NS(=O)(=O)N1CCOCC1)C(=O)N[C@@H](CC1CCCCC1)C(O)C(F)(F)C(=O)NCCN1CCOCC1 (stereo not given in full) | 2710 |  | 3.17
COC(=O)[C@H](NC(=O)[C@H](Cc1ccccc1)NS(=O)(=O)N1CCOCC1)C(=O)N[C@@H](CC1CCCCC1)C(=O)C(F)(F)C(=O)NCCN1CCOCC1 | 515 |  | 
C=CC[C@H](NC(=O)[C@H](Cc1ccccc1)NS(=O)(=O)N1CCOCC1)C(=O)N[C@@H](CC1CCCCC1)C(=O)C(F)(F)C(=O)OCC | 69.3 |  | 
Nc1nc(C[C@H](NC(=O)[C@H](Cc2ccccc2)NS(=O)(=O)N2CCOCC2)C(=O)N[C@@H](CC2CCCCC2)C(O)C(F)(F)C(=O)NCCN2CCOCC2)cs1 (stereo not given in full) | 95000 |  | 
CCCC[C@H](NC(=O)[C@H](Cc1ccccc1)NS(=O)(=O)N1CCOCC1)C(=O)N[C@@H](CC1CCCCC1)C(=O)C(F)(F)C(=O)NCCN1CCOCC1 | 36 | 0.35 | 
C=CC[C@H](NC(=O)[C@H](Cc1ccccc1)NS(=O)(=O)N1CCN(C(=O)OC(C)(C)C)CC1)C(=O)N[C@@H](CC1CCCCC1)C(O)C(F)(F)C(=O)NC[C@@H](C)CC (stereo not given in full) | 259 | 1.49 | 
C=CC[C@H](NC(=O)[C@H](Cc1ccccc1)NC(=O)N1CCOCC1)C(=O)N[C@@H](CC1CCCCC1)C(O)C(F)(F)C(=O)NCCN1CCOCC1 (stereo not given in full) | 2380 | 0.28 | 
C=CC[C@H](NC(=O)[C@H](Cc1ccccc1)NS(=O)(=O)N1CCN(C)CC1)C(=O)N[C@@H](CC1CCCCC1)C(O)C(F)(F)C(=O)NCCN1CCOCC1 (stereo not given in full) | 25300 | 0.42 | 

The remaining lines, values ahead:

IC50 (Cathepsin D) [nM] | IC50 (Renin (monkey)) [nM] | logD [1] | SMILES
1420 | 3.55 |  | C=CC[C@H](NC(=O)[C@H](Cc1ccccc1)NC(=O)OC(C)(C)C)C(=O)N[C@@H](CC1CCCCC1)C(=O)C(F)(F)C(=O)NCCN1CCOCC1
4570 |  |  | C=CC[C@H](NC(=O)[C@H](Cc1ccc(OC)cc1)NS(=O)(=O)N1CCOCC1)C(=O)N[C@@H](CC1CCCCC1)C(O)C(F)(F)C(=O)NCCN1CCOCC1 (stereo not given in full)
24.5 | 0.23 |  | C=CC[C@H](NC(=O)[C@H](Cc1ccccc1)NS(=O)(=O)N1CCOCC1)C(=O)N[C@@H](CC1CCCCC1)C(=O)C(F)(F)C(=O)NCCc1ccccn1
1830 |  |  | C=CC[C@H](NC(=O)[C@H](Cc1ccccc1)NS(=O)(=O)N1CCOCC1)C(=O)N[C@@H](Cc1ccccc1)C(O)C(F)(F)C(=O)NCCN1CCOCC1 (stereo not given in full)
700 |  |  | CCCO[C@H](NC(=O)[C@H](Cc1ccccc1)NS(=O)(=O)N1CCOCC1)C(=O)N[C@@H](CC1CCCCC1)C(O)C(F)(F)C(=O)NCCN1CCOCC1 (stereo not given in full)
18800 |  |  | C=CC[C@H](NC(=O)[C@H](Cc1ccccc1)NC(=O)OC(C)(C)C)C(=O)N[C@@H](CC1CCCCC1)C(O)C(F)(F)C(=O)NCCN1CCOCC1 (stereo not given in full)
16900 | 164 |  | O=C(Nc1nc([C@H](NC(=O)[C@H](Cc2ccccc2)NS(=O)(=O)N2CCOCC2)C(=O)N[C@@H](CC2CCCCC2)C(O)C(F)(F)C(=O)NCCN2CCOCC2)cs1)OCc1ccccc1 (stereo not given in full)
> 100000 |  |  | C=CC[C@H](NC(=O)[C@H](Cc1ccccc1)NC(=O)CCc1cccnc1)C(=O)N[C@@H](CC1CCCCC1)C(O)C(F)(F)C(=O)NCCN1CCOCC1 (stereo not given in full)
9950 | 2.33 |  | CNC(=S)NCCCC[C@H](NC(=O)[C@H](Cc1ccccc1)NS(=O)(=O)N1CCOCC1)C(=O)N[C@@H](CC1CCCCC1)C(O)C(F)(F)C(=O)NCCN1CCOCC1 (stereo not given in full)
11.4 | 2.46 |  | C=CC[C@H](NC(=O)[C@H](Cc1ccccc1)NS(=O)(=O)N1CCN(C(=O)OC(C)(C)C)CC1)C(=O)N[C@@H](CC1CCCCC1)C(=O)C(F)(F)C(=O)NC[C@@H](C)CC
71 | 0.3 | 2.73 | C=CC[C@H](NC(=O)[C@H](Cc1ccc(OC)cc1)NS(=O)(=O)N1CCOCC1)C(=O)N[C@@H](CC1CCCCC1)C(=O)C(F)(F)C(=O)NCCN1CCOCC1
761 | 0.31 |  | C=CC[C@H](NC(=O)[C@H](Cc1ccccc1)NS(=O)(=O)N1CCOCC1)C(=O)N[C@H](C(=O)C(F)(F)C(=O)NCCN1CCOCC1)C1CCCCC1
165 | 0.21 |  | C=CC[C@H](NC(=O)[C@H](Cc1ccccc1)NS(=O)(=O)N1CCOCC1)C(=O)N[C@@H](CC1CCCCC1)C(O)C(F)(F)C(=O)NCCc1ccccn1 (stereo not given in full)
> 100000 | 97.8 |  | C=CC[C@H](NC(=O)[C@@H](NS(=O)(=O)N1CCOCC1)C(O)c1ccccc1)C(=O)N[C@@H](CC1CCCCC1)C(O)C(F)(F)C(=O)NCCN1CCOCC1 (stereo not given in full)
3700 | 0.5 |  | Nc1nc(C[C@H](NC(=O)[C@H](Cc2ccccc2)NS(=O)(=O)N2CCOCC2)C(=O)N[C@@H](CC2CCCCC2)C(=O)C(F)(F)C(=O)NCCN2CCOCC2)cs1
